Legend:
[1] = target: 5-hydroxytryptamine receptor 1B (Rattus norvegicus, UniProt P28564); experiment: Binding affinity against 5-hydroxytryptamine 1B receptor in membranes of Rat cerebral cortex; type: tissue-based
Summary of the method: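 Rat cerebral cortical membranes labelled with [125I]iodocyanopindolol in the presence of 60 μM isoproterenol to block β-adrenoceptor binding. Nonspecific binding was defined with 10 μM 5-HT.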

Rattus norvegicus [2] = experiment: Effect on the wet dog shake response(WDS) in rats after 8 determinations at a dose of 1 mg/kg, sc pretreated with 200 mg/kg ip of pCPA.
Rattus norvegicus [3] = experiment: Effect on the wet dog shake response(WDS) in rats after 8 determinations at a dose of 1 mg/kg, sc pretreated with saline; conditions: route subcutaneous

Chain of 5-hydroxytryptamine receptor 1B (P28564 whole entry): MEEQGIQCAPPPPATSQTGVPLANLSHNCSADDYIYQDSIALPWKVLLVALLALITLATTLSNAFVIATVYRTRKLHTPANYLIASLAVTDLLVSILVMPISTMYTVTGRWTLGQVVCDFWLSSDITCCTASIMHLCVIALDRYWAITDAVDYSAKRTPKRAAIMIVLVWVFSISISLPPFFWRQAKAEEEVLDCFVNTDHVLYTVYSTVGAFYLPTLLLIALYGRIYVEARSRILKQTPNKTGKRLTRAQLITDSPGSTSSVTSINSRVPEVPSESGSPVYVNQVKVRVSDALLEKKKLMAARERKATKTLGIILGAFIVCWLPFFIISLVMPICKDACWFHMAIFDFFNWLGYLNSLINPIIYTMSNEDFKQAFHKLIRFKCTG

| SMILES | Ki [1] | No. of WDS/60 min (Rattus norvegicus [2]) | No. of WDS/60 min (Rattus norvegicus [3]) |
| --- | --- | --- | --- |
| C1=C(CN2CCOCC2)COc2c1cccc2OCC1CNCCO1 (racemic) | 60 nM |  |  |
| N#CC1=Cc2cccc(OCC3CNCCO3)c2OC1 (racemic) | 250 nM |  |  |
| O=C(C1=Cc2cccc(OCC3CNCCO3)c2OC1)N1CCOCC1 (stereo not drawn) | 240 nM |  |  |
| N#CC1=Cc2cccc(OCC3CCCNC3)c2OC1 (racemic) | 1400 nM |  |  |
| CN1CCOC(COc2cccc3c2OCC(C#N)=C3)C1 (racemic) | 3600 nM |  |  |
| N#CC1=Cc2cccc(OCC3CNCCO3)c2CC1 (racemic) | 445 nM |  |  |
| c1ccc2nc(N3CCNCC3)ccc2c1 [QUIPAZINE] |  | 30 | 36 |

— ChEMBL document CHEMBL1131235, “(R)-(+)-2-[[[3-(Morpholinomethyl)-2H-chromen-8-yl]oxy]methyl] morpholine methanesulfonate: a new selective rat 5-hydroxytryptamine1B receptor antagonist” (J Med Chem, 1998)
